Here are results for 13 compounds from ChEMBL document CHEMBL1142973, “Enzymatically activated cycloSal-d4T-monophosphates: The third generation of cycloSal-pronucleotides” (J Med Chem, 2007).

Molecules are shown by their SMILES.

Data set [1] can be described thus: Chemical stability in phosphate buffer at pH 7.3. The class given is physicochemical. An outline of the steps: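 Triesters incubated in aqueous 25 mM phosphate buffer, pH 7.3; hydrolysis products (d4TMP, salicyl alcohol) followed by HPLC to give half-lives.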
Data set [2] relates to Human immunodeficiency virus 1. As to the kind of experiment: Antiviral activity against HIV1 in CEM/0 cells. Format: functional, organism-based. The following applies: Human immunodeficiency virus 1, CCRF-CEM. Summed up:
(§1)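 CEM/0 cells at 4 × 10^5 cells/mL infected with HIV (HIV-1, or HIV-2 strain ROD) at ~100 CCID50 per mL; virus stocks from infected MT-4 cell supernatants. Mixed 1:1 with compound dilutions, 4-5 days; giant cell formation scored microscopically. EC50, means of two to three independent experiments.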

Data set [3] has as its system Human immunodeficiency virus 2. Put plainly: Antiviral activity against HIV2 ROD in CEM/0 cells. Format: functional, organism-based. As to conditions: Human immunodeficiency virus 2, ROD, CCRF-CEM. An outline of the steps:
as §1

Data set [4] has as its system Human immunodeficiency virus 2. Put plainly: Antiviral activity against HIV2 ROD in CEM/TK- cells. Format: functional, organism-based. As to conditions: Human immunodeficiency virus 2, ROD. An outline of the steps:
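Thymidine kinase-deficient CEM/TK- cells at 4 × 10^5 cells/mL infected with HIV-2 (ROD, MT-4-grown stock) at ~100 CCID50/mL; mixed 1:1 with compound dilutions; giant cell formation scored microscopically after 4-5 days. EC50 as means of two to three independent experiments.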

Data set [5] is described as follows: Hydrolysis half life in CEM cell extracts at pH 6.9. The class given is ADME. The following applies: human, CEM (CCRF-CEM) cell extracts.
Data set [6] in a line: Hydrolysis half life in […]/FCS medium at pH 7.6. Format: ADME. The following applies: cattle, […]/FCS culture medium. An outline of the steps:
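Incubated in RPMI-1640 culture medium with 10% heat-inactivated fetal calf serum, pH 7.6; cleavage products followed by HPLC to derive half-lives.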

Data set [7] can be described thus: Hydrolysis half life in human serum at pH 6.8. The class given is ADME, cell-free. An outline of the steps:
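Incubation in human serum pooled from hospital blood samples, pH 6.8, without acetic acid stop; products analysed by HPLC; half-life determined.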

Compound `Cc1cn([C@H]2C=C[C@@H](COP3(=O)OCc4cc(Br)ccc4O3)O2)c(=O)[nH]c1=O` (stereo partly specified) gave a half-life in data set [1] of 0.88 h. Also, the concentration for a half-maximal effect (EC50) was found to be 140 nM in data set [2], 260 nM in data set [3] and 15000 nM in data set [4].

As for `Cc1cn([C@H]2C=C[C@@H](COP3(=O)OCc4cc(C=O)cc(C(C)(C)C)c4O3)O2)c(=O)[nH]c1=O` (stereo partly specified), in data set [1], the half-life is 0.95 h. Further, the concentration for a half-maximal effect (EC50) was 450 nM in data set [2], 600 nM in data set [3] and 17500 nM in data set [4].

Consider `Cc1cn([C@H]2C=C[C@@H](COP3(=O)OCc4cc(CCC(=O)OCOC(=O)C(C)C)ccc4O3)O2)c(=O)[nH]c1=O` (stereo partly specified), for which the figures for the half-life in data set [1] and in data set [5] were 3.9 h and 0.9 h, respectively. The values for the concentration for a half-maximal effect (EC50) in data set [2], in data set [3] and in data set [4] were 260 nM, 600 nM and 1730 nM, respectively.

The compound `Cc1cn([C@H]2C=C[C@@H](COP3(=O)OCc4cc(C=O)ccc4O3)O2)c(=O)[nH]c1=O` (stereo partly specified) had a half-life in data set [1] of 0.18 h. Moreover, the EC50 in data set [2] came out at 410 nM; in data set [3], 150 nM; in data set [4], 5000 nM.

On to `Cc1cc(C=O)cc2c1OP(=O)(OC[C@@H]1C=C[C@H](n3cc(C)c(=O)[nH]c3=O)O1)OC2` (stereo partly specified), for which the half-life in data set [1] is 0.35 h.

Regarding `Cc1cn([C@H]2C=C[C@@H](COP3(=O)OCc4cc(CCC(=O)OCOC(=O)C(C)(C)C)ccc4O3)O2)c(=O)[nH]c1=O` (stereo partly specified), the half-life in data set [1] is 5.6 h; in data set [5] it was 0.38 h. In addition, the figures for the EC50 in data set [2], in data set [3] and in data set [4] were 230 nM, 330 nM and 700 nM, respectively.

Regarding `Cc1cn([C@H]2C=C[C@@H](COP3(=O)OCc4cc([N+](=O)[O-])ccc4O3)O2)c(=O)[nH]c1=O` (stereo partly specified), the figures for the EC50 in data set [2], in data set [3] and in data set [4] were 290 nM, 400 nM and 40000 nM, respectively.

Compound `Cc1cn([C@H]2C=C[C@@H](COP3(=O)OCc4cccc(C(C)(C)C)c4O3)O2)c(=O)[nH]c1=O` (stereo partly specified) showed a half-life in data set [1] of 73 h. In addition, the results for the EC50 in data set [2], in data set [3] and in data set [4] were 180 nM, 650 nM and 330 nM, respectively.

With `Cc1cccc2c1OP(=O)(OC[C@@H]1C=C[C@H](n3cc(C)c(=O)[nH]c3=O)O1)OC2` (stereo partly specified), the half-life is 17.5 h in data set [1] and 14.5 h in data set [5]. Further, the half-maximal effective concentration (EC50) in data set [2] is 60 nM; in data set [3], 70 nM; in data set [4] it was 50 nM.

For `CC(=O)OC(OC(C)=O)c1cc2c(c(C(C)(C)C)c1)OP(=O)(OC[C@@H]1C=C[C@H](n3cc(C)c(=O)[nH]c3=O)O1)OC2` (stereo partly specified), the half-life is 7 h in data set [1], 0.12 h in data set [5], 4.7 h in data set [6] and 8.7 h in data set [7]. Further, the half-maximal effective concentration (EC50) in data set [2] came to 320 nM; in data set [3] it was 750 nM; in data set [4] it was 3000 nM.

As to `CC(=O)OC(OC(C)=O)c1ccc2c(c1)COP(=O)(OC[C@@H]1C=C[C@H](n3cc(C)c(=O)[nH]c3=O)O1)O2` (stereo partly specified), the half-life in data set [1] was 1.2 h; in data set [5], 0.08 h; in data set [6], 0.9 h; in data set [7], 1.5 h. In addition, the EC50 in data set [2] came out at 420 nM; in data set [3], 400 nM; in data set [4] it was 10500 nM.

For `CC(=O)OC(OC(C)=O)c1cc(C)c2c(c1)COP(=O)(OC[C@@H]1C=C[C@H](n3cc(C)c(=O)[nH]c3=O)O1)O2` (stereo partly specified), the half-life was 2.3 h in data set [1], 0.08 h in data set [5], 1.5 h in data set [6] and 3.6 h in data set [7].

Consider `Cc1cn([C@H]2C=C[C@@H](CO)O2)c(=O)[nH]c1=O` [STAVUDINE], for which the EC50 is 480 nM in data set [2], 630 nM in data set [3] and 47500 nM in data set [4].

A word on the half-life: it is how long it takes for the measured level to halve. As a reminder, the EC50 is the concentration giving half of the maximal effect. Lower therefore signals an effect from little substance.
